According to ChEMBL document CHEMBL5316288, “Synthetic Strategies for Improving Solubility: Optimization of Novel Pyrazolo[1,5-a]pyrimidine CFTR Activator That Ameliorates Dry Eye Disease” (J Med Chem, 2023):
In brackets after ≈: the same amount, converted by molar mass. One block for each molecule: values may come before it. Activity calls are given as the source filed them. The calls are words filed in the database; no cut-off is given here.

Experiments:
[1] = AUC (0 to 24 hrs) in New Zealand White Rabbit eye tear at 0.1 mg per eye, TOP and measured upto 72 hrs by LC-MS/MS analysis; assay type: ADME, tissue-based, Oryctolagus cuniculus, Secretion of lacrimal gland; set-up: dose 0.1 mg, time < 72 hrs, route top; conditions: in vivo, topical_or_ocular
Outline: (§1)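 Male New Zealand White rabbits each received a single topical eye drop of 0.1 mg/eye, formulated in 5% polyoxyl 35 castor oil in sodium phosphate buffer. Plasma, tear, cornea, conjunctiva and retina were sampled from one eye at 0.5, 1, 4, 8, 12, 24, 48 and 72 h. Levels were measured by LC-MS/MS in tear and tissue homogenates. Parameters came from non-compartmental analysis of composite means, n = 3.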

[2] = AUC (0 to infinity) in New Zealand White Rabbit cornea at 0.1 mg per eye, TOP and measured upto 72 hrs by LC-MS/MS analysis; assay type: ADME, tissue-based, Oryctolagus cuniculus; set-up: time < 72 hrs, dose 0.1 mg, route top; conditions: topical or ocular; outline: as §1
[3] = Cmax in New Zealand White Rabbit eye tear at 0.1 mg per eye, TOP and measured upto 72 hrs by LC-MS/MS analysis; assay type: ADME, tissue-based, Oryctolagus cuniculus, Secretion of lacrimal gland; set-up: time < 72 hrs, dose 0.1 mg, route top; conditions: in vivo, topical_or_ocular; outline: as §1
[4] = AUC (0 to 24 hrs) in New Zealand White Rabbit conjunctiva at 0.1 mg per eye, TOP and measured upto 72 hrs by LC-MS/MS analysis; assay type: ADME, tissue-based, Oryctolagus cuniculus; set-up: dose 0.1 mg, time < 72 hrs, route top; conditions: topical or ocular; outline: as §1
[5] = Half life in New Zealand White Rabbit cornea at 0.1 mg per eye, TOP and measured upto 72 hrs by LC-MS/MS analysis; assay type: ADME, tissue-based, Oryctolagus cuniculus; conditions: in vivo, topical_or_ocular; outline: as §1
[6] = AUClast in New Zealand White Rabbit cornea at 0.1 mg per eye, TOP and measured upto 72 hrs by LC-MS/MS analysis; assay type: ADME, tissue-based, Oryctolagus cuniculus; set-up: dose 0.1 mg, time < 72 hrs, route top; conditions: topical or ocular; outline: as §1
[7] = Cytotoxicity against human Conjunctival epithelial cells assessed as reduction in cell viability at 30 uM incubated for 48 hrs with medium changed every 12 hrs by MTS assay; assay type: toxicity, cell-based
Outline: (§2)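 Immortalized human corneal or conjunctival epithelial cells were plated and, after 24 h, exposed to 30 μM compound for 48 h. DMSO served as control and 0.01% Triton X-100 as the lysis control. Medium and compound were renewed every 12 h. Viability was read by MTS, 1 h incubation, absorbance at 490 nm; n = 3.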

[8] = AUClast in New Zealand White Rabbit conjunctiva at 0.1 mg per eye, TOP and measured upto 72 hrs by LC-MS/MS analysis; assay type: ADME, tissue-based, Oryctolagus cuniculus; set-up: time < 72 hrs, dose 0.1 mg, route top; conditions: topical or ocular; outline: as §1
[9] = Cmax in New Zealand White Rabbit conjunctiva at 0.1 mg per eye, TOP and measured upto 72 hrs by LC-MS/MS analysis; assay type: ADME, tissue-based, Oryctolagus cuniculus; set-up: dose 0.1 mg, time < 72 hrs, route top; conditions: topical or ocular; outline: as §1
[10] = AUC (0 to infinity) in New Zealand White Rabbit conjunctiva at 0.1 mg per eye, TOP and measured upto 72 hrs by LC-MS/MS analysis; assay type: ADME, tissue-based, Oryctolagus cuniculus; set-up: time < 72 hrs, dose 0.1 mg, route top; conditions: topical or ocular; outline: as §1
[11] = Cytotoxicity against human Corneal epithelial cells assessed as reduction in cell viability at 30 uM incubated for 48 hrs with medium changed every 12 hrs by MTS assay; assay type: toxicity, cell-based; outline: as §2
[12] = Tlast in New Zealand White Rabbit conjunctiva at 0.1 mg per eye, TOP and measured upto 72 hrs by LC-MS/MS analysis; assay type: ADME, tissue-based, Oryctolagus cuniculus; conditions: in vivo, topical_or_ocular; outline: as §1
[13] = Cmax in New Zealand White Rabbit cornea at 0.1 mg per eye, TOP and measured upto 72 hrs by LC-MS/MS analysis; assay type: ADME, tissue-based, Oryctolagus cuniculus; set-up: dose 0.1 mg, time < 72 hrs, route top; conditions: topical or ocular; outline: as §1
[14] = AUClast in New Zealand White Rabbit eye tear at 0.1 mg per eye, TOP and measured upto 72 hrs by LC-MS/MS analysis; assay type: ADME, tissue-based, Oryctolagus cuniculus, Secretion of lacrimal gland; set-up: dose 0.1 mg, time < 72 hrs, route top; conditions: in vivo, topical_or_ocular; outline: as §1
[15] = Solubility of compound in PBS at 7.5 at 0.5 mg/ml incubated for 90 mins by LC-MS/MS analysis; assay type: physicochemical; conditions: PBS, pH 7.5
Outline: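 Thermodynamic solubility: compound at 0.5 mg/mL in isotonic phosphate-buffered saline, pH 7.5, vortexed for 90 min. The solution was then filtered sequentially through 0.45, 1.2 and 5.0 μm filters. Concentration was measured by LC-MS/MS against a ≥6-point internal-standard calibration curve (weighted 1/x linear or quadratic) and back-calculated.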

[16] = Tlast in New Zealand White Rabbit cornea at 0.1 mg per eye, TOP and measured upto 72 hrs by LC-MS/MS analysis; assay type: ADME, tissue-based, Oryctolagus cuniculus; conditions: in vivo, topical_or_ocular; outline: as §1
[17] = Tmax in New Zealand White Rabbit cornea at 0.1 mg per eye, TOP and measured upto 72 hrs by LC-MS/MS analysis; assay type: ADME, tissue-based, Oryctolagus cuniculus; conditions: in vivo, topical_or_ocular; outline: as §1
[18] = Tlast in New Zealand White Rabbit eye tear at 0.1 mg per eye, TOP and measured upto 72 hrs by LC-MS/MS analysis; assay type: ADME, tissue-based, Oryctolagus cuniculus, Secretion of lacrimal gland; conditions: in vivo, topical_or_ocular; outline: as §1
[19] = AUC (0 to 24 hrs) in New Zealand White Rabbit cornea at 0.1 mg per eye, TOP and measured upto 72 hrs by LC-MS/MS analysis; assay type: ADME, tissue-based, Oryctolagus cuniculus; set-up: dose 0.1 mg, time < 72 hrs, route top; conditions: topical or ocular; outline: as §1
[20] = Half life in New Zealand White Rabbit conjunctiva at 0.1 mg per eye, TOP and measured upto 72 hrs by LC-MS/MS analysis; assay type: ADME, tissue-based, Oryctolagus cuniculus; conditions: in vivo, topical_or_ocular; outline: as §1
[21] = AUC (0 to infinity) in New Zealand White Rabbit eye tear at 0.1 mg per eye, TOP and measured upto 72 hrs by LC-MS/MS analysis; assay type: ADME, tissue-based, Oryctolagus cuniculus, Secretion of lacrimal gland; set-up: time < 72 hrs, dose 0.1 mg, route top; conditions: in vivo, topical_or_ocular; outline: as §1
[22] = Tmax in New Zealand White Rabbit conjunctiva at 0.1 mg per eye, TOP and measured upto 72 hrs by LC-MS/MS analysis; assay type: ADME, tissue-based, Oryctolagus cuniculus; conditions: in vivo, topical_or_ocular; outline: as §1
[23] = Half life in New Zealand White Rabbit eye tear at 0.1 mg per eye, TOP and measured upto 72 hrs by LC-MS/MS analysis; assay type: ADME, tissue-based, Oryctolagus cuniculus, Secretion of lacrimal gland; conditions: in vivo, topical_or_ocular; outline: as §1
Mus musculus [24] = species on record: Mus musculus; experiment: Amelioration ocular surface damage in scopolamine-induced dry eye in C57BL/6J mouse model assessed as recovery of tear volume at 0.3 %,TOP 3 times day for 10 days by phenol red thread test; assay type: functional, organism-based; conditions: time 10.0 day
Outline: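 In scopolamine-induced dry eye mice (0.5 mg/0.1 mL s.c. three times daily, 14 days), drops were given three times daily for 10 days. Scopolamine continued for the first 8 days. Tear volume was read with phenol red thread placed 15 s in the lateral canthus, wet length by caliper. Readings were taken before induction, after induction and after 10 days of drops; n = 5.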

Mus musculus [25] = species on record: Mus musculus; experiment: Amelioration ocular surface damage in scopolamine-induced dry eye in C57BL/6J mouse model assessed as decrease in MMP-2 mRNA expression level in conjunctiva at 0.3 %,TOP 3 times day for 10 days by RT-PCR analysis; assay type: functional, organism-based; conditions: time 10.0 day
Outline: (§3)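 Dry eye was induced by subcutaneous scopolamine hydrobromide 0.5 mg/0.1 mL three times daily for 14 days. Eye drops (vehicle, 0.3% diquafosol or test agent) followed three times daily for 10 days, with scopolamine continued for the first 8 days. Cornea and conjunctiva mRNA for MMP-2 and TNF-α was quantified by real-time PCR; n = 5.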

Mus musculus [26] = species on record: Mus musculus; experiment: Amelioration ocular surface damage in scopolamine-induced dry eye in C57BL/6J mouse model assessed as decrease in TNF-alpha mRNA expression level in cornea at 0.3 %,TOP 3 times day for 10 days by RT-PCR analysis; assay type: functional, organism-based; conditions: time 10.0 day; outline: as §3
Mus musculus [27] = species on record: Mus musculus; experiment: Amelioration ocular surface damage in scopolamine-induced dry eye in C57BL/6J mouse model assessed as decrease in TNF-alpha mRNA expression level in conjunctiva at 0.3 %,TOP 3 times day for 10 days by RT-PCR analysis; assay type: functional, organism-based; conditions: time 10.0 day; outline: as §3
Mus musculus [28] = species on record: Mus musculus; experiment: Amelioration ocular surface damage in scopolamine-induced dry eye in C57BL/6J mouse model assessed as decrease in MMP-2 mRNA expression level in cornea at 0.3 %,TOP 3 times day for 10 days by RT-PCR analysis; assay type: functional, organism-based; conditions: time 10.0 day; outline: as §3
Mus musculus [29] = species on record: Mus musculus; experiment: Amelioration ocular surface damage in scopolamine-induced dry eye in C57BL/6J mouse model assessed as decrease in IL-17 mRNA expression level in cornea at 0.3 %,TOP 3 times day for 10 days by RT-PCR analysis; assay type: functional, organism-based; conditions: time 10.0 day
Outline: (§4)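 Dry eye was induced with scopolamine hydrobromide 0.5 mg/0.1 mL given subcutaneously three times daily for 14 days. Eye drops were then applied to both eyes three times daily for 10 days, with scopolamine continued for the first 8 treatment days. The vehicle was 5% polyoxyl 35 castor oil in sodium phosphate buffer. Corneal and conjunctival IL-17 mRNA was measured by real-time PCR; mean ± S.E., n = 5.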

Mus musculus [30] = species on record: Mus musculus; experiment: Amelioration ocular surface damage in scopolamine-induced dry eye in C57BL/6J mouse model assessed as decrease in IL-17 mRNA expression level in conjunctiva at 0.3 %,TOP 3 times day for 10 days by RT-PCR analysis; assay type: functional, organism-based; conditions: time 10.0 day; outline: as §4
Mus musculus [31] = species on record: Mus musculus; experiment: Effect on tear secretion in C57BL/6J mouse assessed as increase in tear volume at 1 to 72 uM,TOP and measured upto 6 hrs by phenol red thread test; assay type: functional; conditions: dose 1-72 µM
Outline: (§5)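 Normal female C57BL/6J mice received 2.5 μL eye drops in both eyes, held for 30 s. Vehicle was 5% polyoxyl 35 castor oil in sodium phosphate buffer. Tear volume was read by phenol red thread placed 15 s in the lateral canthus, wet length by caliper. Readings were taken at 0 h (baseline) and at 1, 3 and 6 h post-dose; n = 6.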

[32] = target: T1, Cystic fibrosis transmembrane conductance regulator (Homo sapiens, UniProt P13569); experiment: Activation of human wild-type CFTR stably expressed in CHO-K1 cells co-expressing halide sensors YFP-H148Q/I152L assessed as CFTR-mediated iodide influx incubated for 10 mins by YFP fluorescence quenching assay; assay type: cell-based
Mus musculus [33] = species on record: Mus musculus; experiment: Effect on tear secretion in C57BL/6J mouse assessed as maximum tear volume at 1 to 72 uM,TOP and measured after 3 hr by phenol red thread test; assay type: functional; conditions: dose 1-72 µM; outline: as §5
[34] = target: T1, Cystic fibrosis transmembrane conductance regulator; experiment: Activation of human wild-type CFTR stably expressed in rat FRT cells assessed as increase in apical membrane chloride current incubated for 20 mins by patch-clamp assay; assay type: cell-based

T1 sequence (P13569 whole entry): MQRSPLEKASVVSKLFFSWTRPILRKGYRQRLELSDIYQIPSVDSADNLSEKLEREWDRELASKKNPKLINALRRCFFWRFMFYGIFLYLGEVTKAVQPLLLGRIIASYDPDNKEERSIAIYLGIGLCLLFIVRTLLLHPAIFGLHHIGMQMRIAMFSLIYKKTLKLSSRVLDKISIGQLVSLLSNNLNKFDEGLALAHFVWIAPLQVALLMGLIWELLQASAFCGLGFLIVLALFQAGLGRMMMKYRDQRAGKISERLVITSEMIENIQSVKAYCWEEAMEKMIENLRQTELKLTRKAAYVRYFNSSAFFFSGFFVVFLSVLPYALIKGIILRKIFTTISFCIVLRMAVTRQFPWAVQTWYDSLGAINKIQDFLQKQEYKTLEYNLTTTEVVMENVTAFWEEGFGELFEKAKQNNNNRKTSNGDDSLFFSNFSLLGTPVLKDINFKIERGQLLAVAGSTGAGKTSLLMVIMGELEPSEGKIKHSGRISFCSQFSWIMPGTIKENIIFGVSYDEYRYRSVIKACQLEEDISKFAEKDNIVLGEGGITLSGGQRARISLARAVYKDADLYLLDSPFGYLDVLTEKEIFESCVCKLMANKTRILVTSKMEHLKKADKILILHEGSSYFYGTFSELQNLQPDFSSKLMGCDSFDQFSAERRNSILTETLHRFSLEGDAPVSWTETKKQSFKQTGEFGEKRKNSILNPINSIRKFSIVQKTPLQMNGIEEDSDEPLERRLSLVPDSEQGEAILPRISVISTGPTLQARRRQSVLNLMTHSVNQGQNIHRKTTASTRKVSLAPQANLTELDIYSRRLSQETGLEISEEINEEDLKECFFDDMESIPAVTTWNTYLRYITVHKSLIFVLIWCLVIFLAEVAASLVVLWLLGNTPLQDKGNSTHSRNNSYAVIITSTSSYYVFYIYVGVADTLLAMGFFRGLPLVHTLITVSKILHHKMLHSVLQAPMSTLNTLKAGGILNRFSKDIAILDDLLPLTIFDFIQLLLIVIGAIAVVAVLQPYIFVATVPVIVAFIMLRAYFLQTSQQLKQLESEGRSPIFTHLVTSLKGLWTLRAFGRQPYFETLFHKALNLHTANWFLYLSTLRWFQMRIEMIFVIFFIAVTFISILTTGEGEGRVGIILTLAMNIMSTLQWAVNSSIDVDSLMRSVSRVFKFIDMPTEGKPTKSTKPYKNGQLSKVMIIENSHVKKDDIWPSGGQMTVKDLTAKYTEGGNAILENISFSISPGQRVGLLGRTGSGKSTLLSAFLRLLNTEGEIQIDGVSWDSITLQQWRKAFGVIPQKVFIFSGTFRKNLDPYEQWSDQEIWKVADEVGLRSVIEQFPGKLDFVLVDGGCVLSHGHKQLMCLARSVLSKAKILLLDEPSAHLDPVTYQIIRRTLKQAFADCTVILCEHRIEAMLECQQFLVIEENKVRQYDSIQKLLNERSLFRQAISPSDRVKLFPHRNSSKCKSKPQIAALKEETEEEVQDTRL

- AUC [1]: 7952 ng·h/mL
- AUC(0-inf) [2]: 35800 ng·h/mL
- Cmax [3]: 749 ng/mL
- AUC(0-t) at 72 h [4]: 4730 ng·h/mL
- t1/2 [5]: 23.1 h
- AUC(0-t) at 72 h [6]: 28300 ng·h/mL
- AUC(0-t) at 72 h [8]: 9820 ng·h/mL
- Cmax [9]: 793 ng/mL
- AUC(0-inf) [10]: 13700 ng·h/mL
- Tlast [12]: 72 h
- Cmax [13]: 7840 ng/mL
- AUClast [14]: 16573 ng·h/mL
- solubility thermodynamic at 1.5 h [15]: 134 µM (≈ 65.3 µg/mL)
- Tlast [16]: 72 h
- Tmax [17]: 0.5 h
- Tlast [18]: 72 h
- AUC(0-t) at 72 h [19]: 19400 ng·h/mL
- t1/2 [20]: 40.6 h
- AUC [21]: 18750 ng·h/mL
- Tmax [22]: 0.5 h
- t1/2 [23]: 29.8 h
Compound: COc1ccc(-c2ccnc3cc(C(=O)N4CCN(C(=O)c5ccccc5)[C@@H](C)C4)nn23)cc1OC
- Activity [7]: Non-Toxic
- Activity [11]: Non-Toxic

Compound: O=c1ccn(C2O[C@H](COP(=O)(O)OP(=O)(O)OP(=O)(O)OP(=O)(O)OC[C@H]3O[C@@H](n4ccc(=O)[nH]c4=O)[C@H](O)[C@@H]3O)[C@@H](O)[C@H]2O)c(=O)[nH]1 (some centres undefined)
- Activity (Mus musculus [24]): Active
- Activity (Mus musculus [25]): Active
- Activity (Mus musculus [26]): Active
- Activity (Mus musculus [27]): Active
- Activity (Mus musculus [28]): Active
- Activity (Mus musculus [29]): Active
- Activity (Mus musculus [30]): Active

- EC50 [32]: 18 nM
- EC50 [34]: 342 nM
Compound: CCOc1ccc(NC(=O)c2cc3nccc(-c4ccc(OC)c(OC)c4)n3n2)cc1
- Activity (Mus musculus [31]): Dose-Dependent Effect
- Activity (Mus musculus [33]): Active
